According to ChEMBL document CHEMBL4020832, “Development of (6 R)-2-Nitro-6-[4-(trifluoromethoxy)phenoxy]-6,7-dihydro-5 H-imidazo[2,1- b][1,3]oxazine (DNDI-8219): A New Lead for Visceral Leishmaniasis” (J Med Chem, 2018):

What was measured:
Liver [1] = assay: Metabolic stability in human liver microsomes assessed as parent compound remaining at 1 uM after 1 hr; assay type: ADME, microsome
Liver [2] = assay: Metabolic stability in CD-1 mouse liver microsomes assessed as parent compound remaining at 1 uM after 1 hr; assay type: ADME, microsome
[3] = Metabolic stability in hamster liver microsomes assessed as parent compound remaining at 1 uM after 1 hr; assay type: ADME, microsome; details: read-out: Stability
[4] = Initial concentration in golden Syrian hamster at 2 mg/kg, iv by LC-MS/MS analysis; assay type: ADME, organism-based, Mesocricetus auratus; details: in vivo
How it was run: (§1)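 Fasted female golden Syrian hamsters given 2 mg/kg iv as a solution in 20% NMP and 40% PEG-400 in citrate buffer pH 3. Plasma concentrations determined by LC–MS/MS to derive PK parameters.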

[5] = Clearance in golden Syrian hamster at 2 mg/kg, iv by LC-MS/MS analysis; assay type: ADME, organism-based, Mesocricetus auratus; details: in vivo
[6] = Volume of distribution at steady state in golden Syrian hamster at 2 mg/kg, iv by LC-MS/MS analysis; assay type: ADME, organism-based, Mesocricetus auratus; details: in vivo, read-out: Vdss; how it was run: as §1
[7] = Half life in golden Syrian hamster at 2 mg/kg, iv by LC-MS/MS analysis; assay type: ADME, organism-based, Mesocricetus auratus; details: in vivo
How it was run: (§2)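 Fasted female golden Syrian hamsters. IV dose was 2 mg/kg as a solution in 20% NMP and 40% PEG-400 in citrate buffer (pH 3). Oral dosing at 40–50 mg/kg used PEG-400 as vehicle. Plasma was quantified by LC–MS/MS. AUClast was taken to the last time point (24 or 48 h).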

[8] = AUClast in golden Syrian hamster at 2 mg/kg, iv after 24 to 48 hrs by LC-MS/MS analysis; assay type: ADME, organism-based, Mesocricetus auratus; details: in vivo; how it was run: as §2
[9] = Cmax in golden Syrian hamster at 50 mg/kg, po by LC-MS/MS analysis; assay type: ADME, organism-based, Mesocricetus auratus; design: dose 50 mg/kg, route oral; details: in vivo; how it was run: as §2
[10] = Tmax in golden Syrian hamster at 50 mg/kg, po by LC-MS/MS analysis; assay type: ADME, organism-based, Mesocricetus auratus; details: in vivo
[11] = Half life in golden Syrian hamster at 50 mg/kg, po by LC-MS/MS analysis; assay type: ADME, organism-based, Mesocricetus auratus; details: in vivo
[12] = AUClast in golden Syrian hamster at 50 mg/kg, po after 24 to 48 hrs by LC-MS/MS analysis; assay type: ADME, organism-based, Mesocricetus auratus; details: in vivo; how it was run: as §2
Syrian golden hamster [13] = assay: Oral bioavailability in golden Syrian hamster at 50 mg/kg by LC-MS/MS analysis; assay type: ADME, organism-based, Mesocricetus auratus; details: in vivo
Mus musculus [14] = assay: (§3) Cmax in Swiss albino mouse at 40 mg/kg, po by LC-MS/MS analysis; assay type: ADME, organism-based; design: dose 40 mg/kg, route oral; details: in vivo
Syrian golden hamster [15] = assay: Oral bioavailability in golden Syrian hamster at 40 mg/kg by LC-MS/MS analysis; assay type: ADME, organism-based, Mesocricetus auratus; details: in vivo
Mus musculus [16] = assay: (§4) Tmax in Swiss albino mouse at 40 mg/kg, po by LC-MS/MS analysis; assay type: ADME, organism-based; details: in vivo
[17] = Half life in Swiss albino mouse at 40 mg/kg, po by LC-MS/MS analysis; assay type: ADME, organism-based; details: in vivo
Mus musculus [18] = assay: (§5) AUClast in Swiss albino mouse at 40 mg/kg, po after 24 to 48 hrs by LC-MS/MS analysis; assay type: ADME, organism-based; details: in vivo
[19] = Initial concentration in Sprague-Dawley rat at 1 mg/kg, iv by LC-MS/MS analysis; assay type: ADME, organism-based; details: in vivo
How it was run: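 Male Sprague-Dawley rats, fasted, dosed iv at 1 mg/kg as a solution in 20% NMP/40% PEG-400 in citrate buffer (pH 3). Plasma was analysed by LC–MS/MS and C0 was derived with WinNonlin-type PK analysis.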

[20] = Clearance in Sprague-Dawley rat at 1 mg/kg, iv by LC-MS/MS analysis; assay type: ADME, organism-based; details: in vivo
How it was run: (§6)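 Fasted male Sprague-Dawley rats. IV dose was 1 mg/kg as a solution in 20% NMP and 40% PEG-400 in citrate buffer (pH 3). Oral dose was 40–50 mg/kg as a suspension in 0.08% Tween 80 and 0.5% CMC in water. Plasma was analysed by LC–MS/MS. AUClast was taken to the last time point (24 or 48 h).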

[21] = Volume of distribution at steady state in Sprague-Dawley rat at 1 mg/kg, iv by LC-MS/MS analysis; assay type: ADME, organism-based; details: in vivo, read-out: Vdss
How it was run: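 Fasted male Sprague-Dawley rats received 1 mg/kg iv as a solution in 20% NMP/40% PEG-400 in citrate buffer pH 3. Plasma concentrations by LC–MS/MS used for PK parameter estimation.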

[22] = Half life in Sprague-Dawley rat at 1 mg/kg, iv by LC-MS/MS analysis; assay type: ADME, organism-based; details: in vivo; how it was run: as §6
[23] = AUClast in Sprague-Dawley rat at 1 mg/kg, iv after 24 to 48 hrs by LC-MS/MS analysis; assay type: ADME, organism-based; details: in vivo; how it was run: as §6
Rattus norvegicus [24] = assay: (§7) Cmax in Sprague-Dawley rat at 40 mg/kg, po by LC-MS/MS analysis; assay type: ADME, organism-based; design: dose 40 mg/kg, route oral; details: in vivo; how it was run: as §6
Rattus norvegicus [25] = assay: (§8) Tmax in Sprague-Dawley rat at 40 mg/kg, po by LC-MS/MS analysis; assay type: ADME, organism-based; details: in vivo
How it was run: (§9)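 Fasted male Sprague-Dawley rats dosed orally at 40–50 mg/kg as a suspension in 0.08% Tween 80/0.5% CMC in water. iv reference was 1 mg/kg in 20% NMP/40% PEG-400 in citrate buffer pH 3. Plasma analysed by LC–MS/MS. F from dose-normalized AUClast.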

Rattus norvegicus [26] = assay: (§10) Oral bioavailability in Sprague-Dawley rat at 40 mg/kg by LC-MS/MS analysis; assay type: ADME, organism-based; details: in vivo; how it was run: as §9
[27] = Cmax in golden Syrian hamster at 40 mg/kg, po by LC-MS/MS analysis; assay type: ADME, organism-based, Mesocricetus auratus; design: dose 40 mg/kg, route oral; details: in vivo; how it was run: as §2
[28] = Tmax in golden Syrian hamster at 40 mg/kg, po by LC-MS/MS analysis; assay type: ADME, organism-based, Mesocricetus auratus; details: in vivo
[29] = Half life in golden Syrian hamster at 40 mg/kg, po by LC-MS/MS analysis; assay type: ADME, organism-based, Mesocricetus auratus; details: in vivo
[30] = AUClast in golden Syrian hamster at 40 mg/kg, po after 24 to 48 hrs by LC-MS/MS analysis; assay type: ADME, organism-based, Mesocricetus auratus; details: in vivo; how it was run: as §2
[31] = Octanol/phosphate buffer solution distribution coefficient, log D of the compound at pH 7.4 by LC-MS/MS method; assay type: physicochemical; details: octanol/water
How it was run: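 Shake-flask partition between octanol and 100 mM phosphate buffer pH 7.4 at room temperature, final matrix 1% DMSO. Phases quantified by LC–MS/MS.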

[32] = Apparent permeability from apical to basolateral side in MDCK cells harboring MDR1 at 2 uM after 150 mins by LC-MS/MS analysis; assay type: ADME, cell-based, Canis lupus familiaris; details: dog
How it was run: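 MDCK-MDR1 monolayers were seeded at 2 × 10^5 cells/cm2 and grown to confluence over 4–7 days. Compound at 2 μM in 0.4% DMSO/HBSS was applied apically or basolaterally. Plates were incubated 150 min at 37 °C, 5% CO2, in triplicate. Quantitation was by LC–MS/MS analyte/internal-standard peak-area ratio.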

[33] = as §3; assay type: ADME, organism-based; design: dose 40 mg/kg, route oral; details: Swiss albino, in vivo
[34] = as §4; assay type: ADME, organism-based; details: Swiss albino, in vivo
[35] = as §5; assay type: ADME, organism-based; details: Swiss albino, in vivo
[36] = as §7; assay type: ADME, organism-based; design: dose 40 mg/kg, route oral; details: Sprague-Dawley, in vivo; how it was run: as §6
[37] = as §8; assay type: ADME, organism-based; details: Sprague-Dawley, in vivo; how it was run: as §9
[38] = Half life in Sprague-Dawley rat at 40 mg/kg, po by LC-MS/MS analysis; assay type: ADME, organism-based; details: in vivo; how it was run: as §6
[39] = AUClast in Sprague-Dawley rat at 40 mg/kg, po after 24 to 48 hrs by LC-MS/MS analysis; assay type: ADME, organism-based; details: in vivo
[40] = as §10; assay type: ADME, organism-based; details: Sprague-Dawley, in vivo; how it was run: as §9

Row | Structure (SMILES) | Stability (Liver [1]) [%] | Stability (Liver [2]) [%] | remaining at 1 h, 1 µM [3] [%] | C0 [4] [ng/mL] | Vd [6] [L/kg] | half-life [7] [h] | AUC(0-t) [8] [µg·h/mL] | Cmax [9] [ng/mL] | Tmax [10] [h] | half-life [11] [h] | AUC(0-t) [12] [µg·h/mL] | half-life [17] [h] | C0 [19] [ng/mL] | clearance [20] [mL/min/kg] | Vd [21] [L/kg] | half-life [22] [h] | AUC(0-t) [23] [µg·h/mL] | other results
1 | O=[N+]([O-])c1cn2c(n1)OC[C@H](OCc1ccc(-c3ccc(F)cc3F)nc1)C2 | 58 | 67 | 10 | 520 | 5.4 | 1.4 | 0.71 | 1100 | 1.7 | 17 | 3.4 | – | – | – | – | – | – | clearance [5]: 59 mL/min/kg; F (Syrian golden hamster [13]): 21%
2 | O=[N+]([O-])c1cn2c(n1)OC[C@H](Oc1ccc(OC(F)(F)F)cc1)C2 | – | – | 19 | 660 | 6.5 | 1.4 | 0.42 | – | – | – | – | 7.8 | 540 | 11 | 2.7 | 3 | 1.51 | Cmax (Mus musculus [14]): 21000 ng/mL; F (Syrian golden hamster [15]): 100%; Tmax (Mus musculus [16]): 5.3 h; AUClast (Mus musculus [18]): 272 µg·h/mL; Cmax (Rattus norvegicus [24]): 5200 ng/mL; Tmax (Rattus norvegicus [25]): 6.7 h; F (Rattus norvegicus [26]): 100%; Cmax [27]: 2100 ng/mL; Tmax [28]: 3.3 h; half-life [29]: 2.2 h; AUC(0-t) [30]: 11.2 µg·h/mL; logD [31]: 2.59; Papp [32]: 32.4 ×10⁻⁶ cm/s
3 | O=[N+]([O-])c1cn2c(n1)OC[C@H](Oc1ccc(C(F)(F)F)cn1)C2 | 90 | 92 | 48 | – | – | – | – | 12000 | 3.3 | 3.1 | 71 | 30 | 840 | 6.1 | 1.5 | 2.7 | 2.47 | Cmax [33]: 96000 ng/mL; Tmax [34]: 3.1 h; AUC(0-t) [35]: 1780 µg·h/mL; Cmax [36]: 18000 ng/mL; Tmax [37]: 2.7 h; half-life [38]: 3.5 h; AUC(0-t) [39]: 164 µg·h/mL; bioavailability [40]: 100%
